The list is not random: actives were taken first. Their share in the collection is about 6.4%.
EphB4 antag – EphB4-ephrin-B2 interaction antagonism | P54760 | EphB4 LBD / TNYL-RAW-Alexa532 peptide, fluorescence polarization | inhibition, % at 7 µM | 97,000 tested, 0.15% active;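 active means inhibition above the screen-wide mean inhibition plus 3 SD, cut at about 15% in these data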;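 further: 0% = DMSO wells and 100% = excess unlabeled TNYL-RAW peptide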
Rev-RRE block – disrupts HIV-1 Rev binding to RRE RNA. P05866. Rev peptide-RRE RNA binding, FRET. inhibition, % at 8 µM. 97,000 tested, 0.79% active;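 active means inhibition above the screen-wide mean plus 3 SD, cut at about 35% in these data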;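 further: 0% = median DMSO wells and 100% = median Neomycin B control wells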
Target sequence (P05866 whole entry, looked up): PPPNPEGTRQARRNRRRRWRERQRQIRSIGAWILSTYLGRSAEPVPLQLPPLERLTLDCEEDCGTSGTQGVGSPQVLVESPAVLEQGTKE
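Test system: labelled RRE RNA duplex and labelled Rev peptide. Times: 5 min compound–RNA preincubation, then 15 min with peptide, 25 °C. Doses: single-dose 8 µM. Measured by: FRET, excitation 480 nm, emission 540 nm donor and 671 nm acceptor. Measure: % inhibition of FRET ratio versus controls.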
PostGolgi ctrl – inhibits growth of the yeast control strain | efflux-deficient yeast background strain, growth absorbance A615, 16 h | inhibition, % at 10 µM | 98,000 tested, 5% active | AID 738
PostGolgi yeast – growth inhibition of a yeast mutant, post-Golgi transport screen | post-Golgi transport phenotypic cell assay | inhibition, % at 10 µM | 98,000 tested, 0.9% active | AID 739;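 further: yeast cells grown in 1536-well plates; yeast grown about 18 h at 30C before absorbance read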
Plk1 PBD FP – inhibitors of human Plk1 polo box domain binding. P53350. Plk1 PBD phosphopeptide binding, fluorescence polarization. inhibition, %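 (tested at about 20 µM)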. 97,000 tested, 0.13% active; in the data active means inhibition above about 34%, passing the limit was not always enough
PLK1 inh – inhibitors of human PLK1 kinase. P53350. recombinant PLK1 kinase, TR-FRET peptide phosphorylation. inhibition, % at 10 µM. 97,000 tested, 0.53% active;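 active means inhibition of 50% or more in the single-concentration screen; inactive means inhibition below 50%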;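 further: 0% = DMSO max control and 100% = H-89 dihydrochloride min control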
An asterisk follows results filed as active; . = no result shown; [ ] = dose if it differs, or a comment. Unless noted, no stated cut-off is given here; in the data, active means inhibition above about 30%; inactive means the rest.

SMILES	EphB4 antag	Rev-RRE block	PostGolgi ctrl	PostGolgi yeast	Plk1 PBD FP	PLK1 inh
Cc1ccc(S(=O)(=O)c2c(COC(=O)c3ccc(Cl)cc3)c(-c3ccccc3)nn2C)cc1	-2.7	72.6*	2.1	-2.5	-3.5	0.7
Cc1ccc(/C=C/c2ccc(=O)n(Cc3ccccc3Cl)n2)cc1	2.3	14.2	42.2*	-5.0	-1.0	-26.5
O=C(NCCc1ccccc1)c1cnn2c(C(F)F)cc(C3CC3)nc12	5.8	9.1	39.0*	18.2	10.9	-9.9
CC1CCN(C(=O)CSc2nc3ccccc3c(=O)n2Cc2ccc3c(c2)OCO3)CC1	1.8	-2.5	43.5*	-6.4	13.9	-15.5
COCC(=O)Nc1cccc2ccccc12	1.3	9.6	6.0	3.9	-7.1	-6.1
O=C(c1cccn2c(=O)c3cc4ccccc4cc3nc12)N1CCN(c2ccccc2)CC1	-5.8	44.2*	0.0	7.9	-17.7	-13.1
CCOc1cc(S(=O)(=O)NC2CCCCCC2)ccc1F	-8.2	13.8	40.0*	12.1	-5.4	-9.7
COc1ccc(C/C(=N\O)c2ccc(OC)cc2)cc1	-5.9	2.0	0.6	9.5	6.8	-6.7
COc1cnn(-c2ccccc2)c(=O)c1SCc1ccc(Cl)cc1Cl	-7.7	12.7	36.1*	-4.7	2.5	-9.6
CCn1c(SCC(=O)Nc2cc3oc4ccccc4c3cc2OC)nnc1-c1cccs1	-5.1	-2.0	46.8*	-0.2	26.1	-12.7
CCOC(=O)c1cc(CC)sc1NC(=O)c1cc(OC)c(OC)c(OC)c1	-3.8	-1.0	11.2	2.9	-10.9	-2.7
Cc1ccc(SCCNC(=O)c2ccc(C)c(S(=O)(=O)Nc3cccc(C)c3)c2)cc1	-4.9	9.4	25.2	-9.7	-13.3	-11.9
COc1ccccc1S(=O)Cc1ccc(C(=O)NCCc2ccc(Cl)cc2)o1 (centres undefined)	0.2	8.2	9.6	-9.4	-21.0	59.9*
CC(C)(C)C(=O)c1cn(CC(=O)NCc2ccc3c(c2)OCO3)c2ccccc12	1.1	12.4	11.4	6.8	-18.3	-2.3
O=C(CSc1n[nH]c(-c2ccc(S(=O)(=O)NC3CCCCC3)cc2)n1)N1CCCC1	-0.3	5.0	32.0*	4.9	-5.7	-5.4
Cc1ccc(OCC(=O)N/N=C\c2c(C)n(C)c3ccccc23)c([N+](=O)[O-])c1	-8.2	-2.7	53.6*	-0.8	0.2	-8.3
Oc1ccc2ccccc2c1C=NC12CN3CCN(CN(C3)C1)C2	-0.9	6.6	13.3	-0.7	-14.6	5.2
COCCNC(=O)C1CC(c2cccc(OC)c2)=NO1 (centres undefined)	2.3	9.2	36.5*	8.2	-1.4	-19.9
Cn1cccc1CNC(=O)Nc1ccc(Cl)cc1	-8.4	-2.1	37.9*	14.1	-25.5	-9.2
O=C(CCSc1nc(-c2ccco2)cc(C(F)(F)F)n1)N1CCCc2ccccc21	-3.0	0.6	37.8*	-2.8	-12.5	-11.3
Cc1cc2c(cc1C)CSC(c1c(O)ccc3ccccc13)SC2	1.7	3.8	100.0*	103.0*	13.0	-10.9
CCOC(=O)c1cnc2c(C#N)c(C)nn2c1-c1ccccc1	-3.9	4.7	31.7*	3.1	9.9	64.2*
CCOc1ccc(NC(=O)N[C@@H](CCSC)C(=O)OC)cc1	4.9	4.1	-2.0	-6.1	-3.0	-3.4
COc1ccccc1N1CCN(C2CCN(C(=O)c3cccs3)CC2)CC1	.	.	6.7	2.5	.	.
Cc1noc(C)c1C(=O)OCC(=O)c1c(N)n(CC(C)C)c(=O)n(C)c1=O	-2.1	5.4	0.1	-6.3	9.8	-10.2
SMILES	EphB4 antag	Rev-RRE block	PostGolgi ctrl	PostGolgi yeast	Plk1 PBD FP	PLK1 inh
CCOC(=O)c1cnn(-c2ccccc2)c1-n1cccc1C(=O)C(=O)Nc1ccccc1	-6.7	4.1	30.9*	1.9	-12.2	-2.2
Cc1cc(Nc2ccccc2)n(-c2nc3ccccc3[nH]2)n1	.	.	41.2*	2.6	.	.
CCC(Sc1nncn1C)C(=O)Nc1ccccc1OC (centres undefined)	2.5	11.1	3.6	1.1	-3.8	-6.5
COc1ccc2nc3oc(C(=O)N4CCN(c5cccc(Cl)c5)CC4)cc3cc2c1	-1.3	1.5	34.9*	0.5	0.9	-1.2
Cc1cc(N2CCN(C(=O)c3ccco3)CC2)n2ncc(-c3ccccc3)c2n1	3.1	-2.6	101.6*	101.0*	-3.0	-10.7
Cc1ccc(-c2cc(C(F)F)nc(NCc3cccnc3)n2)cc1	0.2	5.1	43.8*	0.9	-6.6	-0.7
COc1ccc(Cl)cc1C(=O)N1CCN(c2ccccn2)CC1	1.7	-3.9	3.5	-3.8	2.3	-8.1
c1ccc(-n2nnnc2Oc2cccc3cccnc23)cc1	3.8	7.9	28.6	-3.2	-13.0	-4.1
O=C(c1ccc(S(=O)(=O)N2CCCCC2)cc1)c1nnc(-c2ccc(Cl)cc2)o1	4.1	9.2	-2.5	-5.8	1.6	-14.2
Cc1ccc(OC(=O)c2ccc(N3CCOCC3)c([N+](=O)[O-])c2)cc1	8.3	12.2	38.1*	-22.4	-20.2	-15.6
CC(=O)c1cccc(NC(=O)C2CCN(S(=O)(=O)c3ccccc3)CC2)c1	-1.1	-0.9	33.5*	-4.3	-11.5	-17.2
CCc1ccc(OCc2nnc(SCC(=O)NCc3ccco3)o2)cc1	-3.2	0.8	16.4	2.6	18.7	4.9
CCOC(=O)N1CCN(C(=O)CN(Cc2ccccc2)S(C)(=O)=O)CC1	-5.5	0.5	5.3	5.2	-10.8	-12.2
O=C(NCCOC(=O)c1ccc(Cl)cc1)c1cccnc1	2.0	-0.7	9.1	20.1	-15.1	11.5
N#CC(C(=O)NCCc1ccccc1)c1nc2ccccc2nc1N1CCCCC1 (centres undefined)	11.5	8.0	25.3	-8.4	10.6	-31.0
CCOC(=O)C[n+]1c(C)ccc2c1CCC2	9.5	9.1	.	.	6.8	-9.9
CCOC(=O)c1cc(C#N)c(Oc2cccc(C(F)(F)F)c2)nc1-c1ccccc1	0.1	6.3	8.8	-2.8	-1.8	-13.4
Cc1oc(C)c2c(=O)ccc3c(c12)OC(N)=C(C#N)C3c1ccc(F)cc1 (centres undefined)	.	.	-4.6	-1.1	.	.
O=C(O)c1cc(S(=O)(=O)NCC2CCCO2)ccc1Cl (centres undefined)	-0.5	8.0	5.1	3.1	-5.5	-4.6
COC(=O)c1cc(=O)n(CCc2ccc(OC)c(OC)c2)c(=Nc2ccc(F)c(Cl)c2)s1	-3.1	3.7	15.2	0.2	-6.0	-1.8
O=C(Nc1nc2ccccc2s1)C1CC(=O)N(c2ccccc2)C1 (centres undefined)	-8.6	1.8	-3.3	-6.9	-10.1	-4.1
CC(C)c1nnc(NC(=O)C2CCN(c3cnccn3)CC2)s1	1.2	2.9	.	.	1.6	-10.1
CCn1c(Cc2ccc(OC)cc2)nnc1SCC(=O)NC1CCCCC1	0.8	-1.2	31.0*	7.4	-4.4	-8.3
CCOCC(=O)Nc1ccc(S(=O)(=O)NCCc2ccccc2)cc1	-1.7	-2.1	18.7	-1.0	-0.8	-6.8
CCN(CC)c1ccc2c(c1)oc(=O)c1c(Cl)cc(=O)oc12	2.0	129.1*[fluorescence artefact?]	13.4	9.1	-66.8	-10.4
COC(=O)C1=C(C)N(Cc2ccc(C)cc2)C(=O)C1	-2.0	5.5	-3.9	25.4	7.3	-0.7

Assay outcomes deposited in PubChem by several laboratories.
